For experiment [1], the system named is L1210. Briefly: Antitumor activity in the mice with intraperitoneal implanted L1210 lymphoid leukemia at the dose of 75 mg/kg/day x 5 was determined as mean survival of treated group compared to untreated; 18.5/9.5. The class given is functional, Mus musculus.
Experiment [2] has as its system L1210. The experiment in a line: Antitumor activity in the mice with intraperitoneal implanted L1210 lymphoid leukemia at the dose of 50 mg/kg/day x 5 was determined as mean survival of treated group compared to untreated; 19/8. Type of experiment: functional, Mus musculus. The method, boiled down:
(§1)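 C3D2F1/J female mice (C3H/HeJ female × DBA/2J male), groups of six to eight, average weight 25 g. Inoculated ip with 1 × 10^6 L1210 ascites cells taken from DBA/2Ha donor mice bearing 3-5 day old tumors. Compounds were dissolved in 0.154 N NaOH, neutralized with 0.154 N HCl (final 0.9% NaCl), and given ip daily for 5 days from 24 h post-implant. Median survival T/C; ILS = (T/C − 1) × 100; 30-day survivors counted.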

The subject of experiment [3] is L1210. Briefly: Antitumor activity in the mice with intraperitoneal implanted L1210 lymphoid leukemia at the dose of 25 mg/kg/day x 5 was determined as mean survival of treated group compared to untreated; 16/8.5. Type of experiment: functional, Mus musculus. Put shortly: as §1
For experiment [4], the system named is L1210. The experiment in a line: Antitumor activity in mice with intraperitoneal implanted L1210 lymphoid leukemia at the dose 75 mg/kg/day x 5 was determined as weight change (g/mouse) on 8th day. Type of experiment: functional. The method, boiled down: (§2)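 C3D2F1/J female mice (C3H/HeJ × DBA/2J), groups of six to eight, average 25 g, inoculated ip with 1 × 10^6 L1210 ascites cells taken from DBA/2Ha donor mice carrying 3-5 day tumors. Compound dissolved in 0.154 N NaOH, then neutralized with 0.154 N HCl to give 0.9% NaCl. Given ip daily for 5 consecutive days starting 24 h after implantation. Body weight change per mouse recorded on day 8.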

Experiment [5] has as its system L1210. Briefly: In Vitro evaluation for the antiproliferative activity by observing the growth inhibition of L1210 lymphoid leukemia cells in culture at 72 hour. The class given is functional, Mus musculus. The method, boiled down: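 Growth of L1210 lymphoid leukemia cells in culture measured by Trypan blue exclusion of viable cells after 72 h of drug exposure. ED50 is the concentration giving 50% growth inhibition. In some runs the compound was first preincubated in medium at 37 °C for 24 or 48 h before the assay.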

The subject of experiment [6] is L1210. Briefly: Antitumor activity in mice with intraperitoneal implanted L1210 lymphoid leukemia at the dose 25 mg/kg/day x 5 was determined as weight change (g/mouse) on 8th day. Type of experiment: functional. The method, boiled down: as §2
Experiment [7] relates to L1210. The experiment in a line: Antitumor activity in mice with intraperitoneal implanted L1210 lymphoid leukemia at the dose 50 mg/kg/day x 5 was determined as weight change (g/mouse) on 8th day. The class given is functional. Put shortly: as §2
Experiment [8] relates to L1210. Briefly: Antitumor activity in the mice with intraperitoneal implanted L1210 lymphoid leukemia at the dose 25 mg/kg/day x 5 was determined and number of animals survived on 30 th day were reported; 0/8. Type of experiment: functional, Mus musculus. The method, boiled down: (§3)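 Female C3D2F1/J mice (C3H/HeJ × DBA/2J), groups of six to eight, average weight 25 g. Each mouse got 1 × 10^6 L1210 ascites cells ip, taken from DBA/2Ha donor mice bearing 3-5 day tumors. Compound was dissolved in 0.154 N NaOH and neutralized with 0.154 N HCl (final 0.9% NaCl). Dosed ip daily ×5, starting 24 h after implant. Recorded body weight change on day 8, survival range, median survival and 30-day survivors. ILS = (T/C − 1) × 100.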

The test system of experiment [9] is L1210. The experiment in a line: Antitumor activity in the mice with intraperitoneal implanted L1210 lymphoid leukemia at the dose 50 mg/kg/day x 5 was determined as Survival time in days; Range is 17-24 days. Type of experiment: functional, Mus musculus. Put shortly:
as §3

Experiment [10] has as its system L1210. The experiment in a line: Antitumor activity in the mice with intraperitoneal implanted L1210 lymphoid leukemia at the dose 50 mg/kg/day x 5 was determined and number of animals survived on 30 th day were reported; 0/8. Type of experiment: functional, Mus musculus. The method, boiled down:
as §3

For experiment [11], the system named is L1210. Briefly: Antitumor activity in the mice with intraperitoneal implanted L1210 lymphoid leukemia at the dose 75 mg/kg/day x 5 was determined and number of animals survived on 30 th day were reported; 1/8. Type of experiment: functional, Mus musculus. The method, boiled down:
as §1

Experiment [12] has as its system L1210. The experiment in a line: Antitumor activity in the mice with intraperitoneal implanted L1210 lymphoid leukemia at the dose 50 mg/kg/day x 5 was determined as percentage increase in the life span as compared with control tumor bearers. The class given is functional. The following applies: Mus musculus, L1210, ip. The method, boiled down:
as §1

Experiment [13] deals with L1210. Briefly: Antitumor activity in the mice with intraperitoneal implanted L1210 lymphoid leukemia at the dose 75 mg/kg/day x 5 was determined as percentage increase in the life span as compared with control tumor bearers. Type of experiment: functional. The following applies: Mus musculus, L1210, ip. Put shortly:
as §1

For experiment [14], the system named is L1210. The experiment in a line: Antitumor activity in the mice with intraperitoneal implanted L1210 lymphoid leukemia at the dose 25 mg/kg/day x 5 was determined as Survival time in days; Range is 8-21 days. Type of experiment: functional, Mus musculus. Put shortly:
as §3

Experiment [15] deals with L1210. The experiment in a line: Antitumor activity in the mice with intraperitoneal implanted L1210 lymphoid leukemia at the dose 25 mg/kg/day x 5 was determined as percentage increase in the life span as compared with control tumor bearers. Type of experiment: functional. The following applies: Mus musculus, L1210, ip. Put shortly:
as §3

The subject of experiment [16] is L1210. The experiment in a line: Antitumor activity in the mice with intraperitoneal implanted L1210 lymphoid leukemia at the dose 75 mg/kg/day x 5 was determined as Survival time in days; Range is 14- >45 days. The class given is functional, Mus musculus. The method, boiled down: as §1
Experiment [17] has as its system L1210. Briefly: Antitumor activity in the mice with intraperitoneal implanted L1210 lymphoid leukemia at the dose of 19.1 and 26 mg/kg/day x 5 was determined as mean survival of treated group compared to untreated; 10.5/10. The class given is functional, Mus musculus. The method, boiled down: as §1
In experiment [18] the test system is L1210. The experiment in a line: Antitumor activity in mice with intraperitoneal implanted L1210 lymphoid leukemia at the dose 9.2 and 12.6 mg/kg/day x 5 was determined as weight change (g/mouse) on 8th day. The class given is functional. Put shortly:
as §3

For experiment [19], the system named is L1210. Briefly: Antitumor activity in the mice with intraperitoneal implanted L1210 lymphoid leukemia at the dose of 9.2 and 12.6 mg/kg/day x 5 was determined as mean survival of treated group compared to untreated; 16.5/11. The class given is functional, Mus musculus.
For experiment [20], the system named is L1210. Briefly: Antitumor activity in mice with intraperitoneal implanted L1210 lymphoid leukemia at the dose 19.1 and 26 mg/kg/day x 5 was determined as weight change (g/mouse) on 8th day. The class given is functional. The method, boiled down:
as §3

Experiment [21] relates to L1210. The experiment in a line: Antitumor activity in the mice with intraperitoneal implanted L1210 lymphoid leukemia at the dose 9.2 and 12.6 mg/kg/day x 5 was determined as Survival time in days; Range is 13-23 days. The class given is functional, Mus musculus. The method, boiled down: as §1
Experiment [22] concerns L1210. The experiment in a line: Antitumor activity in the mice with intraperitoneal implanted L1210 lymphoid leukemia at the dose 19.1 and 26 mg/kg/day x 5 was determined and number of animals survived on 30 th day were reported; 0/8. The class given is functional, Mus musculus. The method, boiled down:
as §3

Experiment [23] deals with L1210. The experiment in a line: Antitumor activity in the mice with intraperitoneal implanted L1210 lymphoid leukemia at the dose 9.2 and 12.6 mg/kg/day x 5 was determined as percentage increase in the life span as compared with control tumor bearers. Type of experiment: functional, Mus musculus. Put shortly:
as §1

For experiment [24], the system named is L1210. The experiment in a line: Antitumor activity in the mice with intraperitoneal implanted L1210 lymphoid leukemia at the dose 9.2 and 12.6 mg/kg/day x 5 was determined and number of animals survived on 30 th day were reported; 0/6. The class given is functional, Mus musculus. The method, boiled down: as §1
Experiment [25] relates to L1210. The experiment in a line: Antitumor activity in the mice with intraperitoneal implanted L1210 lymphoid leukemia at the dose 19.1 and 26 mg/kg/day x 5 was determined as percentage increase in the life span as compared with control tumor bearers. Type of experiment: functional, Mus musculus. The method, boiled down: as §3
Experiment [26] concerns L1210. The experiment in a line: Antitumor activity in the mice with intraperitoneal implanted L1210 lymphoid leukemia at the dose 19.1 and 26 mg/kg/day x 5 was determined as Survival time in days; Range is 9-12 days. The class given is functional, Mus musculus. The method, boiled down: as §3

Structures are written as SMILES.

With `C[C@]12CC[C@H]3[C@@H](CCC4=CC(=O)CC[C@@]43C)[C@@H]1CC[C@@H]2C(=O)COP(=O)(O)OC[C@H]1O[C@@H](n2ccc(N)nc2=O)[C@@H](O)[C@@H]1O`, the T/C in experiment [1] was found to be 18.5; in experiment [2] it was 19; in [3], 16. Also, the figures for the Weight change in experiment [4], in experiment [6] and in experiment [7] were -0.09 g mouse-1, -0.54 g mouse-1 and -0.94 g mouse-1, respectively. For the same compound, the “ED 50” value in experiment [5] came to 50 nM. Further, the Survivors in [8] is given as 0; in experiment [10], 0; in experiment [11], 1. The values for the Survival time in experiment [9], in experiment [14] and in [16] were 17 days, 8 days and 14 days, respectively. The same compound had an increase in life span (ILS) at 50 mg/kg/day in [12] of 138%. This compound returned an increase in life span (ILS) at 75 mg/kg/day in experiment [13] of 95%. The ILS at 25 mg/kg/day in experiment [15] amounted to 88%.

Consider `C[C@]12CC[C@H]3[C@@H](CCC4=CC(=O)CC[C@@]43C)[C@@H]1CC[C@@H]2C(=O)O.Nc1ccn([C@@H]2O[C@H](CO)[C@@H](O)[C@@H]2O)c(=O)n1`, for which the T/C is on record as 10.5 in experiment [17] and 16.5 in experiment [19]. Moreover, the figures for the Weight change in experiment [18] and in [20] were -3.58 g mouse-1 and -4.25 g mouse-1, respectively. The Survival time was 13 days in experiment [21] and 9 days in experiment [26]. In addition, the Survivors in experiment [22] and in experiment [24] was 0 throughout. Besides, the increase in life span (ILS) in experiment [23] is 50%; in experiment [25] it was 5%.

The values above are taken from ChEMBL document CHEMBL1121364, “Nucleoside conjugates as potential antitumor agents. 3. Synthesis and antitumor activity of 1-(beta-D-arabinofuranosyl)cytosine conjugates of corticosteroids” (1980).
